Results reported in article PMC3827909 (The Journal of organic chemistry, 2013).

Key:
[1] = Hydroxyl radical-scavenging assay; format: biochemical; conditions: ED50 <20 μM considered active
Method in brief: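 In vitro scavenging assay run on the solvent partitions of the methanolic root-bark extract (hexanes, CHCl3, EtOAc, n-BuOH) and on pure isolates, with a positive control. ED50 is the concentration that scavenges hydroxyl radicals by 50%.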

NF-κB p65 = NF-κB p65 (Homo sapiens, UniProt Q04206); test: NF-κB p65 inhibition assay; format: cell-based
[2] = test system: HT-29 human colon cancer cell line; test: Cytotoxicity against HT-29 cell line; format: cell-based; conditions: HT-29, read-out: cytotoxicity IC50 (concentration inhibiting HT-29 cell growth by 50%)
Method in brief: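 Pure isolates were tested against HT-29 human colon cancer cells, with a positive control. IC50 is the concentration that inhibits HT-29 cell growth by 50%, and an IC50 below 10 μM is counted as active.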

NF-κB p65, sequence (Q04206 whole entry): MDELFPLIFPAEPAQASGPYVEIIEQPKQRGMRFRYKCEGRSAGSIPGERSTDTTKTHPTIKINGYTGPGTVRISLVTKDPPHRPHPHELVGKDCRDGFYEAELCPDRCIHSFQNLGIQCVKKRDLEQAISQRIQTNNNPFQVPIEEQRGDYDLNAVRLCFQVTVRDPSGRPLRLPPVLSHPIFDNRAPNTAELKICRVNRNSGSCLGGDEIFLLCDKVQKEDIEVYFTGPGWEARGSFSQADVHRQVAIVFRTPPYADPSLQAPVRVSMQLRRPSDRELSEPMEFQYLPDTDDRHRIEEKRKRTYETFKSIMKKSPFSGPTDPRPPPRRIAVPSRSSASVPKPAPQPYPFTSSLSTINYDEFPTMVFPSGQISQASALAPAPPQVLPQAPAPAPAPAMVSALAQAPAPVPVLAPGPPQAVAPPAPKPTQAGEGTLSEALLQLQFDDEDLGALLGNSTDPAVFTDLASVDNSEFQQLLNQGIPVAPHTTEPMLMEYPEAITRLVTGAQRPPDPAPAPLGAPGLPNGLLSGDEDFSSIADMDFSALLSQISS

SMILES | hydroxy radical-scavenging ED50 (concentration scavenging hydroxyl radical by 50%) [1] [µM] | also measured
C=CC(C)(C)c1cc(C(=O)c2c(-c3cc(-c4cc5cc(C(C)(C)C=C)c(O)cc5oc4=O)c(O)cc3O)oc3cc(O)ccc23)c(O)cc1O [compound 1, sphenostylisin A] | 0.71 | NF-κB inhibitory potency relative to compound 3 (NF-κB p65; times more potency than compound 3): 75 times; NF-κB p65 inhibitory potency relative to the positive control rocaglamide (NF-κB p65; times more potent than rocaglamide): > 10 times
C=CC(C)(C)c1cc(-c2oc3cc(O)ccc3c2Cc2cc(-c3cc4cc(C(C)(C)C=C)c(O)cc4oc3=O)c(O)cc2O)c(O)cc1O [compound 2, sphenostylisin B] | 0.73 | –
C=CC(C)(C)c1cc2c(cc1O)OC[C@H](c1cc(-c3oc4cc(O)ccc4c3C(=O)c3cc(C(C)(C)C=C)c(O)cc3O)c(O)cc1O)C2 [compound 3, sphenostylisin C] | 0.94 | –
C=CC(C)(C)c1cc2cc(-c3ccc(O)cc3O)c(=O)oc2cc1O [compound 4, 7-hydroxy-6-(2-methylbut-3-en-2-yl)-2′,4′-dihydroxy-3-phenylcoumarin] | 2.6 | NF-κB p65 inhibitory activity retained relative to compound 1 (NF-κB p65; fraction of the activity of 1): one-tenth
CC1(C)c2cc3cc(-c4ccc(O)cc4O)c(=O)oc3cc2OC1CO (stereo not drawn) [compound 5, 6-(2,7-epoxy-3-methylbut-1-ol-3-yl)-2′,4′-dihydroxy-3-phenylcoumarin] | 18.5 | –
C=CC(C)(O)Cc1cc2cc(-c3ccc(O)cc3O)c(=O)oc2cc1O (stereo not drawn) [compound 6, 7-hydroxy-6-(2-hydroxy-2-methylbut-3-en-1-yl)-2′,4′-dihydroxy-3-phenylcoumarin] | >20 | –
C=CC(C)(CO)c1cc2cc(-c3ccc(O)cc3O)c(=O)oc2cc1O (stereo not drawn) [compound 7, 7-hydroxy-6-(1-hydroxy-2-methylbut-3-en-2-yl)-2′,4′-dihydroxy-3-phenylcoumarin] | >20 | –
C=CC(C)(CO)c1cc2c(=O)c(-c3ccc(O)cc3O)coc2cc1O (stereo not drawn) [compound 8, 7-hydroxy-6-(1-hydroxy-2-methylbut-3-en-2-yl)-2′,4′-dihydroxyisoflavone] | 2.2 | IC50 (NF-κB p65): 0.45 µM; IC50 [2]: > 10 µM
CC1(C)c2cc(CC(=O)c3ccc(O)cc3O)c(O)cc2OC1CO (stereo not drawn) [compound 9, 2,4-dihydroxy-2′-dihydroxy-5′-(2,4′-epoxy-3-methylbut-1-ol-3-yl)deoxybenzoin] | 1.0 | –
C=CC(C)(O)Cc1cc(CC(=O)c2ccc(O)cc2O)c(O)cc1O (stereo not drawn) [compound 10, 2,4-dihydroxy-2′,4′-dihydroxy-5′-(2-hydroxy-2-methylbut-3-en-1-yl)deoxybenzoin] | 0.60 | IC50 (NF-κB p65): > 20 µM; IC50 [2]: > 10 µM
C=CC(C)(CO)c1cc(CC(=O)c2ccc(O)cc2O)c(O)cc1O (stereo not drawn) [compound 11, 2,4-dihydroxy-2′,4′-dihydroxy-5′-(1-hydroxy-2-methylbut-3-en-2-yl)deoxybenzoin] | 0.63 | IC50 (NF-κB p65): > 20 µM; IC50 [2]: > 10 µM
O=c1c(O)c(-c2ccc(O)c(O)c2)oc2cc(O)cc(O)c12 [quercetin, reference compound] | 1.2 | –
